Screening data deposited in PubChem BioAssay by several laboratories.
The list is not random: actives were taken first. Their share in the collection is about 2%.
MC4R barr agon: MC4R agonists recruiting beta-arrestin, primary screen, cell-based, luminescence, agonist arm of biased-ligand search | activation, % at 8.9 µM | actives 0.98% (n = 360,000) | AID 540308, 2011 | Melanocortin receptor 4 (Homo sapiens), P32245 | U2OS MC4R beta-arrestin complementation; percent of melanotan II response, DMSO zero;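 active means activation above a per-plate cutoff, the mean activation of sample wells on that plate plus 3 SD, cut at about 8% in these data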
Target sequence (P32245 whole entry, looked up): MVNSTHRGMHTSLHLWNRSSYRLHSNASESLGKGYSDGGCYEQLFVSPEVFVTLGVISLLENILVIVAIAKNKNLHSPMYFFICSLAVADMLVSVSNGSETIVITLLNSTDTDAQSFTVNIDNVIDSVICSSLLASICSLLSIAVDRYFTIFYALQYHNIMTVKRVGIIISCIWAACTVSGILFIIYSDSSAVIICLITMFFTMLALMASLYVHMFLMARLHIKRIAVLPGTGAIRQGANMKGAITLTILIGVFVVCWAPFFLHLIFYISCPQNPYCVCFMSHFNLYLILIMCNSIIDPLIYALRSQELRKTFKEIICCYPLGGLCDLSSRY
XBP1 UPR activ: activators of adaptive XBP1 UPR arm, primary screen, cell-based, CHO-XBP1 luciferase reporter, luminescence, uHTS | AID 463104, 2010 | IRE1-XBP1 UPR activation; percent of tunicamycin response, DMSO as zero | actives 0.33% (n = 330,000) | activation, % at 20 µM;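 active means versus positive control, 20 µM dose yields 30% or more activation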
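Assay system: CHO-XBP1 luciferase reporter cells; Schedule: 6 h treatment, 37 °C; Detection: glow luminescence from Steady-Glo reagent; Benchmarks: high control tunicamycin 10 µg/mL final, low control DMSO vehicle only.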
A1 inh: caspase 3/7 activation in MEF A1-2A-BIM cells, primary screen, A1 inhibitor project, cell-based, luminescence, HTS | caspase activation, % (no concentration beside the values) | Caspase-Glo 3/7 luminescence, 3 h; percent of clofoctol response, vehicle zero | AID 2462, 2010 | actives 0.066% (n = 330,000);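 active means over half of replicate activation scores above 10%, or exactly half above 10 with the replicate mean above 10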
CHOP UPR activ: activators of apoptotic CHOP UPR arm, primary screen, cell-based, CHO-CHOP luciferase reporter, luminescence, uHTS | UPR activation; percent of tunicamycin response over DMSO baseline | actives 0.34% (n = 330,000) | activation, % at 10 µM;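 active means at 10 µM dose, activation of 40% or more, normalized to positive control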
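Material: CHO-CHOP cells, stable luciferase reporter of PERK-eIF2a-CHOP signalling; quantity: 500 reporter cells seeded per well; buffer or medium: F12 medium containing 10% fetal bovine serum; compound: one dose, 10 µM in 0.5% DMSO; incubation: 6 h compound treatment, 37 °C; measured by: Steady-Glo luciferase luminescence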
MC4R antagonist: MC4R antagonists of cAMP signaling, primary screen, cell-based, TR-FRET, antagonist arm of biased-ligand search. Melanocortin receptor 4 (Homo sapiens), P32245. MC4R-expressing cells, MTII-stimulated cAMP, LANCE TR-FRET. inhibition, % at 6.5 µM. actives 0.48% (n = 360,000). AID 540295, 2011;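 active means inhibition above its plate's cutoff, the mean of tested wells on that plate plus 3 SD, cut at about 29% in these data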
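Test system: U2OS cells stably expressing human melanocortin 4 receptor (MC4R); also added: Melanotan II challenge; compound: 6.5 µM single dose; timing: 30-min compound preincubation, 1-h Melanotan II challenge, 1-h detection, room temperature; signal: Eu-cAMP/anti-cAMP TR-FRET, emission 671 nm; repeats: one well per compound, no replicates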
cAMP nonselect: nonselective cAMP signaling inhibitors, parental cells, counter-screen for MC4R biased antagonist project, cell-based, TR-FRET, U2OS, forskolin, triplicate. actives 26% (n = 1,600). AID 602193, 2012. LANCE TR-FRET. inhibition, % at 6.5 µM. shares compounds with MC4R antagonist;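 active means mean inhibition over triplicates above the low-control well mean plus 3 SD, set per campaign, cut at about 13% in these data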;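 further: signal is single emission at 671 nm which falls as cellular cAMP rises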
MC4R antag conf: MC4R cAMP antagonists, retest, confirmation, cell-based, TR-FRET | shares compounds with MC4R antagonist | MC4R-expressing cells, MTII-stimulated cAMP | inhibition, % at 6.5 µM | actives 27% (n = 1,600); in the data active means inhibition above about 29%
A number is an active result; n = inactive; x = no result given.

SMILES	MC4R barr agon	XBP1 UPR activ	A1 inh	CHOP UPR activ	MC4R antagonist	cAMP nonselect	MC4R antag conf
CC/C(=N/Nc1ccc(Cl)cc1)c1cnnc(SC)n1	n	n	n	n	n	x	x
COc1ccccc1NC(=O)N(C)C[C@H]1OCc2cnnn2CCCC(=O)N([C@H](C)CO)C[C@@H]1C	n	x	x	x	n	x	x
C#CCN(C[C@@H]1[C@@H](OC(=O)Nc2cccs2)[C@@H](OC(=O)Nc2cccs2)Cn2c(=O)n(CCCCCC)c(=O)n21)S(=O)(=O)c1ccc(C)cc1	n	x	x	x	n	x	x
Cc1cc(C)cc(OC(=O)CS(=O)c2ccc(C(F)(F)F)cc2[N+](=O)[O-])c1 (centres undefined)	n	n	n	n	n	x	x
COc1cccc(C(=O)Nc2ccc(S(=O)(=O)Nc3cc(C)nc(C)n3)cc2)c1	n	n	n	n	29.4	n	n
CC(=O)Nc1ccc(-c2csc(NC(=O)C3CC(=O)N(c4ccc5c(c4)OCCO5)C3)n2)cc1 (centres undefined)	n	n	n	n	35	n	n
COc1ccc(CN2C(=O)c3ccccc3C2=O)cc1C(=O)O	n	n	n	n	30	n	n
COC(=O)c1ccc(C(=O)OC)c(NC(=O)Cc2cccs2)c1	n	x	x	x	n	x	x
Cc1cc(C)nc(SCC(=O)c2ccc(O)c(O)c2)n1	n	n	n	n	n	x	x
COc1ccc(C(=O)CCN2CCC(C)CC2)cc1	n	n	n	n	31	n	n
C/C(=N\NC(=O)c1ccccc1Cl)c1ccccn1	n	n	n	n	29	29	n
CCCCNc1c(-c2ccc(OC)c(SC(C)CC)c2)nc2ccc(C)cn12 (centres undefined)	n	n	n	n	36	22	48
Cc1cc(=O)[nH]c(N/N=C/c2ccccc2Cl)n1	n	n	n	n	n	x	x
COc1ccc(/C=C/C=N/NC(=O)COc2ccc(OC)cc2)cc1	n	n	n	n	n	x	x
Cc1ccccc1NC(=O)c1sc2nc3c(c(-c4ccco4)c2c1N)CCC3	n	n	n	n	n	x	x
COC(=O)c1ccccc1NC(=O)N1CCN(c2ccccc2)CC1	n	n	n	n	n	x	x
CC1=NN(c2ccccc2)C(=O)C1CCC#N (centres undefined)	n	x	x	x	n	x	x
COC(=O)CSc1nnc(-c2ccc(S(=O)(=O)N3CCCCC3)cc2)o1	n	n	n	n	33	n	44
CC(=O)Nc1ccc2c(c1)Cc1cc(N3C(=O)C=CC3=O)ccc1-2	n	x	x	x	n	x	x
CC(C)c1ccc(NC(=O)CSc2nc3ccsc3c(=O)n2CCC(=O)O)cc1	n	n	n	n	35	n	n
C#CCOCCOCCOCCNc1nc(N2CCN(C(=O)CCCCCCCCCCNC(=O)[C@H](CCCCN)n3cc(C[C@@H](C)CC)nn3)CC2)nc(N2CCN(C(=O)CCCCCCCCCCNC(=O)[C@H](CCCCN)n3cc(C[C@@H](C)CC)nn3)CC2)n1	n	x	n	x	75	34	84
Cc1ccsc1C1C(C#N)=C(N)Oc2n[nH]c(C)c21 (centres undefined)	n	n	n	n	29	n	n
CCOc1ccc(-c2cc(C(=O)Nc3cc(OC)c(OC)c(OC)c3)[nH]n2)c(C)c1	n	x	x	x	n	x	x
COc1ccc(OC)c2c1C(=O)C(Cl)=C(Cl)C2=O	n	n	n	n	32	73	49
CC(=O)Oc1c(C(C)C)cc(N(C(C)=O)c2ccccc2)cc1C(C)C	n	n	n	n	33	n	n
SMILES	MC4R barr agon	XBP1 UPR activ	A1 inh	CHOP UPR activ	MC4R antagonist	cAMP nonselect	MC4R antag conf
CSc1ccccc1C(=O)Nc1ccccc1C	n	n	n	n	n	x	x
CCCCOc1ccc(C(NC(=O)OCC)NC(=O)OCC)cc1	n	n	n	n	29	n	n
COc1ccc(Cn2c(O)c(C=Nc3ccccc3C(=O)O)c3ccccc3c2=O)cc1	n	n	n	n	32	n	n
CCCCNC(=O)c1ccc2nc(CC)c(N(CC)CCOC)n2c1	n	x	x	x	n	x	x
O=C1CCC(=O)N1CC1CC2CCC1C2 (centres undefined)	n	n	n	n	36.8	n	n
COc1ccc(OC)c2[nH]c(C(=O)N/N=C/c3ccccc3O)cc12	n	n	n	n	n	x	x
COc1ccc(C(=O)N2CCN(Cc3ccccc3[N+](=O)[O-])CC2)cc1	n	n	n	n	n	x	x
CCc1nc2c(OCC(=O)C(C)(C)C)cccn2c1N(C=O)Cc1ccccc1	n	x	x	x	n	x	x
COC(=O)CSc1nc2ccccc2nc1SCC(=O)OC	n	n	n	n	36	n	n
O=C(Nc1cccc(NC(=O)c2ccc(Br)o2)c1)c1ccccc1	n	n	x	n	34	n	n
Cc1ccnn1CCC(=O)N1CCCC(CCC(=O)NCc2ccccc2F)C1 (centres undefined)	n	n	n	n	29	n	n
CCC(=O)N1CCC1(C)C(=O)Nc1ccccc1 (centres undefined)	n	x	x	x	n	x	x
C/C(=N\NC(=O)C1COc2ccccc2O1)c1ccc(Cl)s1 (centres undefined)	n	n	n	n	n	x	x
CCn1cc(CCC(=O)NCc2cccc(OC)c2OC)c2ccccc21	n	n	n	n	30.9	n	n
Cc1cccnc1C(NC(=O)C1CCN(Cc2ccc3ccccc3n2)CC1)c1ccc(Cl)cc1 (centres undefined)	n	x	x	x	n	x	x
NNC(=O)CNC(=O)CNS(=O)(=O)c1ccccc1	n	n	n	n	29	n	n
N#Cc1c(NC(=O)C2CC=CCC2C(=O)O)sc2c1CCCCCC2 (centres undefined)	n	n	n	n	n	x	x
O=C(OCC(=O)N1CCCC1=O)c1nc(Cl)c(Cl)c(Cl)c1Cl	n	n	n	n	28.9	23.2	46.8
CC(NC(=O)c1ccc(OC2CCN(Cc3ccccn3)CC2)cc1)c1nccs1 (centres undefined)	n	n	n	n	29	n	n
CC(=O)Nc1ccc(C(=O)N2CCCCC2c2cc(C(=O)NCc3ccc(F)cc3)no2)cc1 (centres undefined)	n	x	x	x	n	x	x
